TPT1 inh = Candida albicans TPT1 enzyme inhibitors, primary screen, biochemical, fluorescence polarization; inhibition, % at 5 µM; recombinant caTPT1, FP RNA substrate dephosphorylation; 300,000 tested, 0.81% active; tRNA 2'-phosphotransferase TPT1 (Candida albicans SC5314); AID 1962, 2009;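 active = inhibition above the mean of all tested compounds plus 3 SD, set per screening campaign, cut at about 24% in these data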
IDE cell inh = human IDE inhibitors in live cells, primary screen, fluorescence polarization, HEK cells, FAbetaB substrate | FAbetaB cleavage | 320,000 tested, 0.41% active | inhibition, % at 5.59 µM;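 active = percent inhibition above the average of all tested compounds plus 3 SD, set per screening campaign, cut at about 16% in these data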;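 note: IDE supplied by intact live HEK cells; FP after avidin binding of uncleaved biotin substrate so inhibition keeps polarization high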
CSN inh = inhibitors of CSN-mediated cullin deneddylation, primary screen, biochemical, fluorescence polarization, uHTS; Purified CSN, SCF-Nedd8-OG deneddylation; inhibition, % at 12.5 µM; 360,000 tested, 0.38% active; AID 651999, 2013;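 active = pattern-corrected inhibition above about 35%, with an unprinted fluorescence ratio check between 0.5 and 1.5, limit read from the data, passing the limit was not always enough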
Target sequence (Q92905 whole entry, looked up, one chain of several): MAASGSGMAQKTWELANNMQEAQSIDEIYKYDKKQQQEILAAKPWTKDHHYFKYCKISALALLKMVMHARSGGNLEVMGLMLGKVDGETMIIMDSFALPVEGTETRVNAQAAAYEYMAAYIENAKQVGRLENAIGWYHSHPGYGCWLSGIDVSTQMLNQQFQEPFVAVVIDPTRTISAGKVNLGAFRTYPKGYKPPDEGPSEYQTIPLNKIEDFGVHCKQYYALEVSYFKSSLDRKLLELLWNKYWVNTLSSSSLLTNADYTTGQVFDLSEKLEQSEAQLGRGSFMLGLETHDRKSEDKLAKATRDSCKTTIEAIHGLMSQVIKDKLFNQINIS
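Assay system: HEK293T-derived human Csn5 enzyme; quantity: 0.24 nM enzyme; medium: Tris/NaCl/DTT buffer, pH 7.5; also added: substrate SCFSkp2-Nedd8OG, 10 nM; doses: 12.5 µM compound; schedule: 90 min reaction at room temperature; signal: FP; read-out: % inhibition of substrate cleavage by Csn5; benchmarks: substrate-only high control, full reaction low control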
Rpn11 inh = Rpn11 (PSMD14) deubiquitinase inhibitors, primary screen, biochemical, fluorescence polarization, uHTS. 26S proteasome non-ATPase regulatory subunit 14 (Homo sapiens), O00487. human 26S proteasome, Ub4-pepOG fluorescence polarization; 20S core pre-blocked with epoxomicin. inhibition, % at 20 µM. 360,000 tested, 0.59% active. AID 588493, 2011;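 active = inhibition at 20 µM, scaled to each plate's controls, above about 33%, limit read from the data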
Target sequence (O00487 whole entry, looked up): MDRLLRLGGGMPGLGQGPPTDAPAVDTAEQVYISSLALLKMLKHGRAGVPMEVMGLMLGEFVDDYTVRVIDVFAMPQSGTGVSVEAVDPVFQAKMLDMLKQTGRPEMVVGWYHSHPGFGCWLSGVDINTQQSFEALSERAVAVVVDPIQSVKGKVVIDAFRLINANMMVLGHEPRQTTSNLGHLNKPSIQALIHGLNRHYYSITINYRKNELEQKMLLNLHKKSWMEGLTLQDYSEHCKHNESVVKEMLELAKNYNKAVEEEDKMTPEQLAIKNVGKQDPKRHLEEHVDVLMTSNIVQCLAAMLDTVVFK
HNF4A DNA FP = change in binding of human HNF4A to DNA, primary screen, biochemical, fluorescence polarization, FITC-DNA. 360,000 tested, 0.3% active. activity change, % at 10 µM. 1 h; in the data active = activity change above about 30%, passing the limit was not always enough
IDE cell activ = human IDE activators in live cells, primary screen, fluorescence polarization, HEK cells, FAbeta-B substrate | FAbeta-B cleavage; 0% vehicle, 100% cell-free pure enzyme wells | AID 493087, 2011 | Insulin-degrading enzyme (Homo sapiens), P14735 | activation, % at 5.96 µM | 340,000 tested, 0.073% active;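 active = activation above the mean of all tested compounds plus 3 SD, set per screening campaign, cut at about 17% in these data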
IDE cell inh cf = human IDE inhibitors in live cells, confirmation, fluorescence polarization, HEK cells, FAbetaB substrate. 1,200 tested, 51% active. FAbetaB cleavage. shares compounds with IDE cell inh. inhibition, % at 5.59 µM;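 active = mean inhibition across triplicate wells above the cutoff set by the earlier primary insulin-degrading enzyme screen, cut at about 16% in these data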
HEK293 tox = cytotoxicity in HEK cells, cytotoxicity control for IDE inhibitor project, cell-based, luminescence. shares compounds with IDE cell inh. inhibition, % at 5.59 µM. 1,200 tested, 28% active. HEK293 cytotoxicity, ATP luminescence; in the data active = inhibition above about 22%
Each line names hits and unclear results; the compound was inactive in the other large screens (follow-up assays come after a bar, where shown). An excerpt weighted towards active compounds, which were near 1.7% of everything screened.

O=C(Cn1cc(C(F)(F)F)ccc1=O)Nc1ccc2c(c1)OCO2	none (no result: TPT1 inh, IDE cell inh, IDE cell activ)
C[C@H](CO)N1C[C@H](C)[C@H](CN(C)C(=O)Nc2ccc(F)cc2)OCc2cnnn2CCCC1=O	none (no result: TPT1 inh, IDE cell inh, IDE cell activ)
Cc1ccc(S(=O)(=O)NCCC(=O)N2CCN(Cc3ccccc3)CC2)cc1	none
Cc1ccc(-c2csc3nc[nH]c(=S)c23)cc1C	IDE cell inh 22 | IDE cell inh cf inactive | HEK293 tox inactive
COc1ccc(/C=C/C(=O)NC(=S)Nc2ccc(S(=O)(=O)Nc3cc(C)on3)cc2)cc1	IDE cell inh 16.4 | IDE cell inh cf inactive | HEK293 tox inactive
CC1=CC(C)(C)Nc2ccc(OC(=O)CCN3C(=O)c4ccccc4C3=O)cc21	IDE cell inh 17.0 | IDE cell inh cf 38.2 | HEK293 tox 126.7
COc1cccc(NC(=O)N2CCN(c3nc(-c4cccc(OC)c4)cs3)CC2)c1	IDE cell inh 19 | IDE cell inh cf inactive | HEK293 tox 30
COc1cccc(/C=C2\SC(=S)N(NC(=O)c3ccncc3)C2=O)c1	none
Cc1ccc(-n2c(N)c(C(=O)Nc3c(C)n(C)n(-c4ccccc4)c3=O)c3nc4ccccc4nc32)cc1C	none (no result: CSN inh, Rpn11 inh, HNF4A DNA FP, IDE cell activ)
NC(N)=N/N=C/c1ccc(Cl)cc1Cl	IDE cell inh 23 | IDE cell inh cf inactive | HEK293 tox 25
COc1ccccc1N1C(=O)c2cccc3c(N(C)CCO)ccc(c23)C1=O	IDE cell inh 45 | IDE cell inh cf 47 | HEK293 tox inactive
O=C(CCN1C(=O)c2ccccc2C1=O)Oc1ccc2ccccc2c1	none
Cc1ccc(C(=O)NCc2ccccn2)cc1S(=O)(=O)N1CCOCC1	none (no result: TPT1 inh)
COc1cc(NC(=O)CCc2nc(-c3cccs3)no2)cc(OC)c1OC	none
CC(C)COC(=O)N1CCCCC1c1cc(C(=O)NCc2ccc(F)cc2)no1 (stereo not given)	none (no result: TPT1 inh, IDE cell inh, IDE cell activ)
CC(C)C[C@@H]1CN(CCCC[C@H]2CNC(=O)C(=O)N2CCC2CCCCC2)C(=O)C(=O)N1CCc1ccc(O)cc1	none (no result: TPT1 inh, IDE cell inh, Rpn11 inh, IDE cell activ)
COc1ccc(/C=C2\SC(=O)NC2=S)cc1OC	IDE cell inh 67.8 | IDE cell inh cf inactive | HEK293 tox inactive
CCN(CC)C(=O)Cn1cc(C(=O)C(=O)N2CC=C(c3ccccc3)CC2)c2ccccc21	IDE cell inh 18.9 | IDE cell inh cf 20.6 | HEK293 tox inactive
CC(=O)N(C(C)=O)N1C(=O)c2cccc3c(N4CCOCC4)ccc(c23)C1=O	IDE cell inh 17 | IDE cell inh cf inactive | HEK293 tox inactive
Cc1nnn(-c2nonc2N)c1C(=O)N/N=C/c1cccc2ccccc12	none
CCC(C)Sc1ccc(-c2nc3cnccn3c2NC2CCCCC2)cc1 (stereo not given)	none
CC(C)NC(=O)C1(C)CCN1C(=O)c1ccc(F)c(Cl)c1 (stereo not given)	none (no result: TPT1 inh, IDE cell inh, IDE cell activ)
Cc1cc(NC(=O)CSc2nc3cc(Cl)ccc3s2)no1	none
CC1=C(C(=O)N2CCCCCC2)CC(CC(=O)NC(c2ccccc2)c2ccccc2)C(=O)N1CCC1=CCCCC1 (stereo not given)	none (no result: TPT1 inh, IDE cell inh, Rpn11 inh, IDE cell activ)
COc1ccc(OCc2cc(C(=O)N3CCSCC3)no2)c(Cl)c1	IDE cell inh 18.4 | IDE cell inh cf inactive | HEK293 tox inactive
COc1cc(/C=C2\SC(=N)N(c3ccc(F)cc3)C2=O)ccc1O	IDE cell inh 26 | IDE cell inh cf 19 | HEK293 tox inactive
COc1ccc2c(c1)Cc1c-2cc(Br)c(N)c1Br	none (no result: TPT1 inh, IDE cell inh, IDE cell activ)
COc1cc(/C=C2\SC(=N)N(c3ccc4c(c3)OCO4)C2=O)cc(OC)c1O	IDE cell inh 81 | IDE cell inh cf 72 | HEK293 tox inactive
Cc1ccn2c(NC3CCCC3)c(-c3ccncc3)nc2c1	none
O=c1cc(-c2ccccc2)nc2c(Cl)cc(Cl)cn12	none (no result: TPT1 inh, IDE cell inh, IDE cell activ)
C=CCNc1nc(N2CCOCC2)c(C#N)c2c1CN(C)CC2	IDE cell inh 16 | IDE cell inh cf inactive | HEK293 tox inactive
O=C(CCC(=O)c1ccc(-c2ccccc2)cc1)Nc1cccnc1	IDE cell inh 17 | IDE cell inh cf inactive | HEK293 tox inactive
COc1cc(/C=N/NC(=O)c2ccc(-c3ccccc3)cc2)cc(OC)c1OC	IDE cell inh 21.3 | IDE cell inh cf inactive | HEK293 tox inactive
COCCn1cnnc1SCC(=O)Nc1sc2c(c1C#N)CCC2	none (no result: TPT1 inh)
Cc1ccccc1-c1cccc([C@@H]2C[C@H]3[C@H](CON3C)CN2S(=O)(=O)c2ccccc2C)c1	none (no result: TPT1 inh, IDE cell inh)
OC(CN1CCN(c2ccc(C(F)(F)F)cn2)CC1)c1ccccc1 (stereo not given)	IDE cell inh 19.7 | IDE cell inh cf inactive | HEK293 tox inactive
CS(=O)(=O)c1cccc(C(=O)Nc2ccc(-c3nc4ccccc4[nH]3)cc2)c1	IDE cell inh 28 | IDE cell inh cf inactive | HEK293 tox 36
CC1(C)CC(=O)C(N=Nc2ccc(F)cc2)=C(O)C1	none
Cc1cc(C)c2c(=O)n(CC(=O)NCCCN3CCN(c4ccccc4F)CC3)sc2n1	IDE cell inh 39 (no result: CSN inh, Rpn11 inh, HNF4A DNA FP, IDE cell activ) | IDE cell inh cf inactive | HEK293 tox 115
COc1ccccc1NC(=O)/C(N=Nc1ccc(C)c(S(=O)(=O)Nc2ccccc2Cl)c1)=C(\C)O	none (no result: TPT1 inh)
CCC(CC)C(=O)N(C)c1c(C)nc2c(OCc3cccc(OC)c3)cccn12	none (no result: TPT1 inh, IDE cell inh, IDE cell activ)
Cc1cc(C)c2c(=O)n(CC(=O)NCCCN3CCOCC3)sc2n1	IDE cell inh 22 | IDE cell inh cf 20 | HEK293 tox inactive
CCOC(=O)N1CCN(C(=O)c2cccn3c(=O)c4cc(Cl)ccc4nc23)CC1	IDE cell inh 16.2 | IDE cell inh cf inactive | HEK293 tox inactive
CCN(CC)c1ccc(NC(=O)CSc2nc3nc(C)cc(C)c3c(=O)[nH]2)cc1	none
COc1cccc(C2C=C(c3ccc(Br)s3)Nc3ncnn32)c1OC (stereo not given)	IDE cell inh 32.0 | IDE cell inh cf inactive | HEK293 tox inactive
Cc1cccc(NC(=O)/C(=C\c2ccc([N+](=O)[O-])o2)NC(=O)c2ccc(Cl)cc2)c1	IDE cell inh 17 | IDE cell inh cf inactive | HEK293 tox inactive
CC(=O)NC(CC(=O)O)c1ccccc1 (stereo not given)	none
COc1cc(/C=N/NC(=O)c2ccncc2)ccc1OCCN1CCCCC1	none
